Laboratory results reported in ChEMBL document CHEMBL1141756, “3-Nitropropionic acid (3-NPA), a potent antimycobacterial agent from endophytic fungi: is 3-NPA in some plants produced by endophytes?” (J Nat Prod, 2005).
≈ marks a conversion by molar mass, not a printed value. Counter-ions that a name gives are not always drawn. Calls of active or inactive are those of the source. No cut-off for these calls is given here.

Assays:
[1] = test system: Vero; assay: Cytotoxicity against african green monkey Vero cells at 419.8 uM; format: functional, cell-based; settings: Chlorocebus sabaeus
Method in brief: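 Vero cells tested at 419.8 µM using the Skehan colorimetric cytotoxicity method; ellipticine reference.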

[2] = test system: Mycobacterium tuberculosis; assay: Antimycobacterial activity against Mycobacterium tuberculosis H37Ra by microplate alamar blue assay; format: functional
Method in brief: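 MABA against M. tuberculosis H37Ra grown in Middlebrook 7H9 broth; MIC read. Isoniazid and kanamycin sulfate run as reference drugs in the same experiment as samples.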

[3] = test system: KB; assay: Cytotoxicity against human KB cells at 167.9 uM; format: functional, cell-based
Method in brief: (§1)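 BC, KB and NCI-H187 cells tested at 167.9 µM using the Skehan colorimetric cytotoxicity method; ellipticine reference.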

[4] = test system: BC; assay: Cytotoxicity against human BC cells at 167.9 uM; format: functional, cell-based; method in brief: as §1
[5] = test system: NCI-H187; assay: Cytotoxicity against human NCI-H187 cells at 167.9 uM; format: functional, cell-based; method in brief: as §1
[6] = Cytotoxicity against human BC cells; format: functional, cell-based
Method in brief: (§2)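 Colorimetric cytotoxicity method (Skehan) on Vero, KB, NCI-H187 (small-cell lung cancer) and BC (breast cancer) cells; IC50 derived; ellipticine as reference compound.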

[7] = test system: KB; assay: Cytotoxicity against human KB cells; format: functional, cell-based; method in brief: as §2
[8] = test system: NCI-H187; assay: Cytotoxicity against human NCI-H187 cells; format: functional, cell-based; method in brief: as §2
[9] = test system: Vero; assay: Cytotoxicity against african green monkey Vero cells; format: functional, cell-based; settings: Chlorocebus sabaeus; method in brief: as §2

SMILES: O=C(O)CC[N+](=O)[O-]
- Activity [1]: inactive
- MIC [2]: 3.3 µM (≈ 0.393 µg/mL)
- Activity [3]: inactive
- Activity [4]: inactive
- Activity [5]: inactive

SMILES: Cc1c2ccncc2c(C)c2c1[nH]c1ccccc12 [ELLIPTECINE]
- IC50 [6]: 0.8 µM
- IC50 [7]: 0.8 µM
- IC50 [8]: 0.8 µM
- IC50 [9]: 0.8 µM

SMILES: NNC(=O)c1ccncc1 [ISONIAZID]
- MIC [2]: 0.29 µM (≈ 0.0398 µg/mL)

SMILES: NC[C@H]1O[C@H](O[C@H]2[C@H](O)[C@@H](O[C@H]3O[C@H](CO)[C@@H](O)[C@H](N)[C@H]3O)[C@H](N)C[C@@H]2N)[C@H](O)[C@@H](O)[C@@H]1O [KANAMYCIN SULFATE]
- MIC [2]: 3.4 µM
